Measurements from different studies.
Compare with care: the assays were run in different laboratories.
CDK5 with p25: Cyclin-dependent kinase 5, with p25 (CDK5, Homo sapiens, UniProt Q00535)
CDK5: Cyclin-dependent kinase 5 (CDK5, Homo sapiens, UniProt Q00535)

Compound | target | read-out | action | method | concentration | endpoint | result
CC(C)S(=O)(=O)c1ccc2nccc(Nc3ccc4sc(C5CCCC5)nc4c3)c2c1 | CDK5 with p25 | enzyme activity | inhibitor | – | 1 µM | activity vs control | 97.5%
CCCCC(=O)Nc1ccc(-c2ccc3ncn(CCC)c(=O)c3c2)cn1 | CDK5 | binding | – | competition with immobilised ligand | 0.5 µM | remaining binding | 78%
C1=C/COCc2cc(ccc2OCCN2CCCC2)Nc2nccc(n2)-c2cccc(c2)COC/1 | CDK5 | binding | – | – | 0.1 µM | remaining binding | 100%
Cc1ccc(NC(=O)c2ccnc(C(F)(F)F)c2)cc1-c1cc(OCCO)nc(N2CCOCC2)c1 | CDK5 | binding | – | competition with immobilised ligand | 1 µM | remaining binding | 95%
CO[C@@H]1[C@H](N(C)C(=O)c2ccccc2)C[C@H]2O[C@]1(C)n1c3ccccc3c3c4c(c5c6ccccc6n2c5c31)C(=O)NC4 | CDK5 | enzyme activity | inhibitor | – | 1 µM | inhibition | 0%
COc1ccc2oc(-c3ccc4nc(N)oc4c3)c/c(=N\c3ccccc3NC(=O)CCN)c2c1 | CDK5 with p25 | binding | – | – | 1 µM | remaining binding | 102%
C[C@]1(O)CCCN(c2nc(Nc3ccc(S(=O)(=O)N[C@H]4CC[C@H](CN5CCN(c6ccc(C7CCC(=O)NC7=O)cc6F)CC5)CC4)cc3Cl)ncc2C(F)(F)F)C1 (stereo partly shown) | CDK5 | binding | – | competition with immobilised ligand | 1 µM | remaining binding | 72%
COc1ccc2[nH]c3c4[nH]c5ccc(OC)cc5c4c4c(c3c2c1)C(=O)NC4=O | CDK5 | binding | – | competition with immobilised ligand | 1 µM | remaining binding | 75%
CC#CC(=O)N1CCC[C@H]1c1nc(-c2ccc(C(=O)Nc3ccccn3)cc2)c2c(N)nccn12 | CDK5 | enzyme activity | inhibitor | – | 1 µM | inhibition | 0%
C[C@]1(O)CCCN(c2nc(Nc3ccc(S(=O)(=O)N[C@H]4CC[C@H](CN5CCN(c6ccc(C7CCC(=O)NC7=O)cc6F)CC5)CC4)cc3F)ncc2C(F)(F)F)C1 (stereo partly shown) | CDK5 | binding | – | competition with immobilised ligand | 1 µM | remaining binding | 59%
